One may read the IC50 as the concentration that gives 50% inhibition.

Experimental findings from ChEMBL document CHEMBL5329172, “Chloroacetamide fragment library screening identifies new scaffolds for covalent inhibition of the TEAD·YAP1 interaction” (RSC Med Chem, 2023) are described below.

Test [1] deals with T1, YAP1-TEAD4 (Homo sapiens) (UniProt P46937+Q15561). The test can be described thus: Covalent inhibition of GST-tagged TEAD4 (217 to 434 residues) (unknown origin) expressed in Escherichia coli BL21 (DE3) cells/FAM-labelled YAP1 (60 to 99 residues)(unknown origin) protein-protein interaction assessed as protein-compound adduct formation at 100 uM incubated for 24 hrs at 4 degree C followed by mass spectrometry analysis. The essentials:
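Intact-protein MS: 2.5 μM protein (TEAD4 217–434 with GST cleaved, TEAD4C367S, TEAD1 209–426, TEAD2 217–447 or TEAD3 210–427) incubated with 100 μM compound in PBS for 24 h at 4 °C. Samples were centrifuged to remove precipitate, desalted on a C3 reverse-phase column with a water/acetonitrile 0.1% formic acid gradient, and masses were read by Q-TOF. Adduct peaks were reported as percent.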

Test [2] concerns the target T2, YAP1-TEAD4 (Homo sapiens, UniProt Q15561). As to the kind of experiment: Inhibition of GST-tagged TEAD4 (217 to 434 residues) (unknown origin) expressed in Escherichia coli BL21 (DE3) cells/FAM-labelled YAP1 (60 to 99 residues)(unknown origin) protein-protein interaction preincubated for 24 hrs at 4 degree C with TEAD4 followed by fluorescent labelled YAP1 addition by fluorescence polarization assay. The essentials: (§1)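 FP: 64 nM TEAD4, TEAD4C367S, TEAD2 or TEAD3, or 250 nM TEAD1, was preincubated with compound for 24 h at 4 °C in PBS with 0.01% Triton X-100. FAM-YAP1 60–99 peptide (disulfide-crosslinked) was then added at 16 nM final. Polarization was read at ex 485/em 535 nm. Percent inhibition was taken relative to no-compound and no-protein controls. The single-point primary screen used 50 μM.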

Test [3] has as its target T1, YAP1-TEAD4 (Homo sapiens). As to the kind of experiment: Inhibition of GST-tagged TEAD4 (217 to 434 residues) (unknown origin) expressed in Escherichia coli BL21 (DE3) cells/FAM-labelled YAP1 (60 to 99 residues)(unknown origin) protein-protein interaction assessed as maximum inhibition at 50 uM preincubated for 24 hrs at 4 degree C with TEAD4 followed by fluorescent labelled YAP1 addition by fluorescence polarization assay. The essentials:
as §1

The species entered for the next test is Homo sapiens. As to the kind of experiment: Inhibition of GST-tagged TEAD4 C367S mutant (unknown origin) expressed in Escherichia coli BL21 (DE3) cells/FAM-labelled YAP1 (60 to 99 residues)(unknown origin) protein-protein interaction preincubated for 24 hrs at 4 degree C with TEAD4 C367S mutant followed by fluorescent labelled YAP1 addition by fluorescence polarization assay. The essentials:
as §1
Background: Polarisation of emitted light reports the rotation of a fluorescent probe.

The test system of a further test is S2. The test can be described thus: Inhibition of uPAR (unknown origin) expressed in S2 cells/FAM-labelled alpha-helical peptide AE-147 (unknown origin) protein-protein interaction preincubated for 24 hrs at 4 degree C with uPAR followed by fluorescent labelled AE-147 addition by fluorescence polarization assay. The following applies: Homo sapiens. The essentials: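 Counter-screen FP: 250 nM uPAR lacking the GPI anchor (from S2 cells) was preincubated with compound for 24 h at 4 °C in PBS with 0.01% Triton X-100. AE-147-FAM peptide was then added at 100 nM final and polarization read at ex 485/em 535 nm.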

Test [4] concerns the target T2, YAP1-TEAD4. As to the kind of experiment: Inhibition of GST-tagged TEAD4 (217 to 434 residues) (unknown origin) expressed in Escherichia coli BL21 (DE3) cells/FAM-labelled YAP1 (60 to 99 residues)(unknown origin) protein-protein interaction preincubated for 48 hrs at 4 degree C with TEAD4 followed by fluorescent labelled YAP1 addition by fluorescence polarization assay. The essentials: (§2)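 Time-course FP: 64 nM TEAD4 was preincubated with varying compound concentrations for 0.5, 6, 24 or 48 h at 4 °C in PBS with 0.01% Triton X-100. 16 nM FAM-YAP1 60–99 peptide was then added and polarization read at 485/535 nm, n = 2. Inhibition was taken relative to no-compound and no-protein controls.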

Test [5] concerns the target T1, YAP1-TEAD4 (Homo sapiens). The test can be described thus: Inhibition of GST-tagged TEAD4 (217 to 434 residues) (unknown origin) expressed in Escherichia coli BL21 (DE3) cells/FAM-labelled YAP1 (60 to 99 residues)(unknown origin) protein-protein interaction assessed maximum inhibition preincubated for 0.5 hrs at 4 degree C with TEAD4 followed by fluorescent labelled YAP1 addition by fluorescence polarization assay. The essentials:
as §2

In test [6] the target is T1, YAP1-TEAD4 (Homo sapiens). As to the kind of experiment: Inhibition of GST-tagged TEAD4 (217 to 434 residues) (unknown origin) expressed in Escherichia coli BL21 (DE3) cells/FAM-labelled YAP1 (60 to 99 residues)(unknown origin) protein-protein interaction assessed maximum inhibition preincubated for 6 hrs at 4 degree C with TEAD4 followed by fluorescent labelled YAP1 addition by fluorescence polarization assay. The essentials: as §2

Test [7] concerns the target T1, YAP1-TEAD4 (Homo sapiens). The test can be described thus: Inhibition of GST-tagged TEAD4 (217 to 434 residues) (unknown origin) expressed in Escherichia coli BL21 (DE3) cells/FAM-labelled YAP1 (60 to 99 residues)(unknown origin) protein-protein interaction assessed maximum inhibition preincubated for 48 hrs at 4 degree C with TEAD4 followed by fluorescent labelled YAP1 addition by fluorescence polarization assay. The essentials: as §2

The target of test [8] is T2, YAP1-TEAD4. As to the kind of experiment: Covalent inhibition of GST-tagged TEAD4 (217 to 434 residues) (unknown origin) expressed in Escherichia coli BL21 (DE3) cells/FAM-labelled YAP1 (60 to 99 residues)(unknown origin) protein-protein interaction assessed as protein-compound adduct formation by measuring inhibition constant at 100 uM incubated for 0.5 to 6 hrs at 4 degree C followed by mass spectrometry analysis. The essentials: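 Kinetics by MS: 2.5 μM TEAD4 was incubated at 4 °C with 3.1–100 μM compound. Aliquots were quenched with 0.1 M formic acid at set times from 0.5 h upward and analysed by whole-protein MS. Adduct relative to unreacted protein was fit to 100×(1−e^(−kobs·t)) to give kobs. kobs versus concentration was fit hyperbolically for kinact and KI, or linearly for kinact/KI where no plateau was reached.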

Test [9] deals with Transcriptional coactivator YAP1/Transcriptional enhancer factor TEF-1 (Homo sapiens) (UniProt P46937+P28347). The test can be described thus: Inhibition of TEAD1 (209 to 426 residues) (unknown origin) expressed in Escherichia coli BL21 (DE3) cells/FAM-labelled YAP1 (60 to 99 residues)(unknown origin) protein-protein interaction preincubated for 24 hrs at 4 degree C with compound followed by fluorescent labelled YAP1 addition by fluorescence polarization assay. The essentials:
as §1

The next test concerns the target TEAD2-YAP1 (Homo sapiens, UniProt Q15562). As to the kind of experiment: Inhibition of TEAD2 (217 to 447 residues) (unknown origin) expressed in Escherichia coli BL21 (DE3) cells/FAM-labelled YAP1 (60 to 99 residues)(unknown origin) protein-protein interaction preincubated for 24 hrs at 4 degree C with compound followed by fluorescent labelled YAP1 addition by fluorescence polarization assay. The essentials: as §1

The target in test [10] is TEAD3-YAP1 (Homo sapiens) (UniProt P46937+Q99594). The test can be described thus: Inhibition of TEAD3 (210 to 427 residues) (unknown origin) expressed in Escherichia coli BL21 (DE3) cells/FAM-labelled YAP1 (60 to 99 residues)(unknown origin) protein-protein interaction preincubated for 24 hrs at 4 degree C with compound followed by fluorescent labelled YAP1 addition by fluorescence polarization assay. The essentials: as §1

Active and inactive are the calls of the source. The calls are words filed in the database; no cut-off is given here.

Transcriptional coactivator YAP1/Transcriptional enhancer factor TEF-1 (Homo sapiens), sequence (P28347 whole entry, looked up, the tested form may be a part): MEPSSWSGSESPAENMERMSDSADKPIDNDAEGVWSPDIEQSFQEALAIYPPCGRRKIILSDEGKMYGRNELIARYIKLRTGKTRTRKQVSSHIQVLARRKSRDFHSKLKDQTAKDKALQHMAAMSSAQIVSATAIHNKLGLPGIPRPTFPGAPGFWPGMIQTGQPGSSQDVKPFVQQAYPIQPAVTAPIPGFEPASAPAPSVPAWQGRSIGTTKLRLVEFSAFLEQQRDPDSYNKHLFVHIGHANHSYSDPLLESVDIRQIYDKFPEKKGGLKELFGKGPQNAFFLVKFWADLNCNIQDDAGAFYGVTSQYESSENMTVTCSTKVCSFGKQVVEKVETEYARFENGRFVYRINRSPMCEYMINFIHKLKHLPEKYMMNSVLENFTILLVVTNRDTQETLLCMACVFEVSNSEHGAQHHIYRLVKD
Transcriptional coactivator YAP1/Transcriptional enhancer factor TEF-1 (Homo sapiens), sequence (P46937 whole entry, looked up, the tested form may be a part): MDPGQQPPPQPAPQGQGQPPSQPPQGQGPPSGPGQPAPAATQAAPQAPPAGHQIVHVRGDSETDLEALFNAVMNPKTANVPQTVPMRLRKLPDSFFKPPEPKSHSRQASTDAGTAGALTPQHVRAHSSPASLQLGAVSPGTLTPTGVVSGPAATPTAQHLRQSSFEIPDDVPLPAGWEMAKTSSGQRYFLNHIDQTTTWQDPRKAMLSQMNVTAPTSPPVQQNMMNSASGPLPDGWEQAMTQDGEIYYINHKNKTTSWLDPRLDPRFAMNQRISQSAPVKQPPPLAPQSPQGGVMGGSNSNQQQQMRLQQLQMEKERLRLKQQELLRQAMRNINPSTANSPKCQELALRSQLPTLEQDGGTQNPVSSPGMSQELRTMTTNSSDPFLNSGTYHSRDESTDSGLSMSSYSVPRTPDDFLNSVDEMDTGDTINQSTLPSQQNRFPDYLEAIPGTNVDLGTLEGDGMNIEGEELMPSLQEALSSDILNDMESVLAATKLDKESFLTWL
TEAD3-YAP1 (Homo sapiens), sequence (P46937 whole entry, looked up, the tested form may be a part): as above
TEAD3-YAP1 (Homo sapiens), sequence (Q99594 whole entry, looked up, the tested form may be a part): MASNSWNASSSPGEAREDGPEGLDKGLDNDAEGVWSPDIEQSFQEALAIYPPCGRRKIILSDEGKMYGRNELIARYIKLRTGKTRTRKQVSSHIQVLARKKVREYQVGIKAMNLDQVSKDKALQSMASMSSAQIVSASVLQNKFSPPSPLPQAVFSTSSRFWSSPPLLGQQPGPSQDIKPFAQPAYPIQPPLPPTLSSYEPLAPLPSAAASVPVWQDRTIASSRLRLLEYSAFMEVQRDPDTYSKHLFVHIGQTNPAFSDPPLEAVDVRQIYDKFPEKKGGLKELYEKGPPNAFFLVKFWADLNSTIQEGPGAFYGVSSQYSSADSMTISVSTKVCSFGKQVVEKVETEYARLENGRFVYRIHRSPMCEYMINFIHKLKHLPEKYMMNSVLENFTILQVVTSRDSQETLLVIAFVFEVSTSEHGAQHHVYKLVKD
T2 sequence (P46937 whole entry, the tested form may be a part): as the sequence (P46937 whole entry, looked up, the tested form may be a part) above
T2 sequence (Q15561 whole entry, the tested form may be a part): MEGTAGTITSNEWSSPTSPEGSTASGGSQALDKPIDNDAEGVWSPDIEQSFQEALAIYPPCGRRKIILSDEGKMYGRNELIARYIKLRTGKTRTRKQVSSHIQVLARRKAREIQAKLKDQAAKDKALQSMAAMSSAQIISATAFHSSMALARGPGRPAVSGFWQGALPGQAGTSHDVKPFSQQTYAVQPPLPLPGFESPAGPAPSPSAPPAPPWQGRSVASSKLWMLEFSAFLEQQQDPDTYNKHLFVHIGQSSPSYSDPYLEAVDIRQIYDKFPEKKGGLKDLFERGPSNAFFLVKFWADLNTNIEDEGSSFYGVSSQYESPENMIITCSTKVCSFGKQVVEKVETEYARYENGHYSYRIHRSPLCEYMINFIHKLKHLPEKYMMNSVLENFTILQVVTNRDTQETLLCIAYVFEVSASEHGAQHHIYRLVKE
TEAD2-YAP1, sequence (P46937 whole entry, the tested form may be a part): as the sequence (P46937 whole entry, looked up, the tested form may be a part) above
TEAD2-YAP1, sequence (Q15562 whole entry, the tested form may be a part): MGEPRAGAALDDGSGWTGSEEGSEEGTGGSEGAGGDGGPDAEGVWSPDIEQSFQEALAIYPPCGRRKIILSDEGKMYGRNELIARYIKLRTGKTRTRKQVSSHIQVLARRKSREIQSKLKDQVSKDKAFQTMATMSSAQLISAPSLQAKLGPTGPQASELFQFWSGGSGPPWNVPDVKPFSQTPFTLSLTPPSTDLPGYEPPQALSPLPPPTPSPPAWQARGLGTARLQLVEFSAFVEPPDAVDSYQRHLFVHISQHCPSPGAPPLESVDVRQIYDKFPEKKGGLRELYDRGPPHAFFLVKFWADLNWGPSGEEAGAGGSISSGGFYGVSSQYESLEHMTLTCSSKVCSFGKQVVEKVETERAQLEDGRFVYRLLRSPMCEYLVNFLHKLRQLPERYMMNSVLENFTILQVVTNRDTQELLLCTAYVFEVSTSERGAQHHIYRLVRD

In the case of `COc1cccc(C2CC(Cc3cccs3)=NN2C(=O)CCl)c1OC` (centres undefined), in test [1], the percent protein-compound adduct formation turned out to be 78%. Besides, the IC50 is 3.3 µM against YAP1-TEAD4 [2], 2.6 µM on YAP1-TEAD4 [4] and 3.1 µM on TEAD2-YAP1. In addition, the Imax in [3] stood at 48%; in test [5], 53%; in test [6], 53%; in test [7], 53%. Also, the inhibition entry (in the test listed under Homo sapiens; in the test on S2; in test [9]; in [10]) was “inactive” in each case. Moreover, the Ki on YAP1-TEAD4 [8] came out at 37.7 µM.

On to `Cc1ccc(C2=NN(C(=O)CCl)C(c3ccco3)C2)cc1` (centres undefined), for which the percent protein-compound adduct formation in test [1] turned out to be 85%. The concentration for half-maximal inhibition (IC50) was determined as 2.2 µM at YAP1-TEAD4 [2], 1.4 µM on YAP1-TEAD4 [4] and 2.3 µM on TEAD2-YAP1. For the same molecule, the Imax in [3] stood at 40%; in test [5], 35%; in test [6] it was 35%; in [7] it was 35%. For the same molecule, the inhibition result (in the test filed under Homo sapiens; with S2; in test [9]; in [10]) was “inactive” throughout.

`CCS(=O)(=O)Oc1ccc(CN(Cc2ccc(F)cc2)C(=O)CCl)cc1`: in test [1], the percent protein-compound adduct formation was 46%. Also, the results for the IC50 on YAP1-TEAD4 [2], at YAP1-TEAD4 [4] and at TEAD2-YAP1 were 4.2 µM, 5.3 µM and 22 µM, respectively. The figures for the Imax in test [3], in test [6] and in test [7] were 37%, 38% and 38%, respectively. For the same molecule, the inhibition entry (in the test filed under Homo sapiens; in the test on S2; in [9]; in test [10]) was “inactive” each time. Besides, the Ki at YAP1-TEAD4 [8] was 45.8 µM.

Regarding `O=C(NCCc1ccccc1)C(c1cccs1)N(C(=O)CCl)c1cccc(Cl)c1` (centres undefined), in test [1], the percent protein-compound adduct formation turned out to be 55%. In addition, the results for the IC50 at YAP1-TEAD4 [2] and against YAP1-TEAD4 [4] were 1.4 µM and 0.9 µM, respectively. Further, the Imax in test [3] came to 31%; in test [5], 37%; in test [6], 37%; in test [7] it was 37%. The inhibition result (in the test filed under Homo sapiens; with S2; in [9]; in test [10]) was “inactive” in each case. In addition, the Ki on YAP1-TEAD4 [8] was 17.3 µM.
